# Experiments:
# [1] = target: Human immunodeficiency virus type 1 protease (Human immunodeficiency virus 1) (UniProt Q72874); test: Antiviral activity against mutant virus HIV-1 mutant (84V) strain; type: functional
# Outline: (§1)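 I84V single and I84V/V82F double mutant HIV-1, both from in vitro selection under a cyclic urea inhibitor. IC90 measured by yield reduction assay.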
# [2] = target: Human immunodeficiency virus type 1 protease (Human immunodeficiency virus 1) (UniProt Q72874); test: Antiviral activity against mutant virus HIV-1 mutant (84V/82F) strain; type: functional; outline: as §1
# [3] = target: Human immunodeficiency virus type 1 protease (Human immunodeficiency virus 1) (UniProt Q72874); test: Antiviral activity against ritonavir virus (HIV-1 mutated at 46I/63P/71V/82F/84V and resistant to ritonavir); type: functional
# Outline: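 Mutant HIV-1 viruses carrying protease substitutions seen in ritonavir- or indinavir-treated patient isolates; the ritonavir virus carries 46I/63P/71V/82F/84V. IC90 read from a viral p24 readout, following the earlier method.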
# MT2 = test: Antiviral potency evaluated by measuring accumulation of viral RNA transcripts 3 days after infection of MT-2 cells with HIV-1 RF; type: functional; details: Homo sapiens, MT2, 72 h
# [4] = target: Human immunodeficiency virus type 1 protease (Human immunodeficiency virus 1, UniProt Q72874); test: Inhibitory activity against HIV protease
# Outline: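 Ki for HIV protease, measured by cleavage of a fluorescent substrate with HPLC analysis, following the earlier method.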
Structure (SMILES),IC90 mutant/IC90 WT [1],IC90 mutant/IC90 WT [2],IC90 mutant/IC90 WT [3],IC90 (MT2) [nM],Ki [4] [nM]
Nc1ccc(CN2C(=O)N(Cc3ccc4[nH]ncc4c3)[C@H](Cc3ccccc3)[C@H](O)[C@@H](O)[C@H]2Cc2ccccc2)cc1-n1cccn1,3.3,50,70,6,0.045
O=C1N(Cc2cccc(CCO)c2)[C@H](Cc2ccccc2)[C@H](O)[C@@H](O)[C@@H](Cc2ccccc2)N1Cc1ccc2[nH]ncc2c1,–,–,–,17,0.05
O=C(Cn1ccnn1)c1cccc(CN2C(=O)N(Cc3ccc4[nH]ncc4c3)[C@H](Cc3ccccc3)[C@H](O)[C@@H](O)[C@H]2Cc2ccccc2)c1,–,–,–,30,0.021
O=C1N(Cc2cccc(Cn3nccn3)c2)[C@H](Cc2ccccc2)[C@H](O)[C@@H](O)[C@@H](Cc2ccccc2)N1Cc1ccc2[nH]ncc2c1,–,–,–,32,0.081
O=C1N(Cc2cccc(-c3nc[nH]n3)c2)[C@H](Cc2ccccc2)[C@H](O)[C@@H](O)[C@@H](Cc2ccccc2)N1Cc1ccc2[nH]ncc2c1,3.3,18,3.8,24,0.041
NC(=O)c1cc(CN2C(=O)N(Cc3ccc4[nH]ncc4c3)[C@H](Cc3ccccc3)[C@H](O)[C@@H](O)[C@H]2Cc2ccccc2)ccc1F,–,–,–,14,0.018
Cc1cccc(NC(=O)c2cccc(CN3C(=O)N(Cc4ccc5[nH]ncc5c4)[C@H](Cc4ccccc4)[C@H](O)[C@@H](O)[C@H]3Cc3ccccc3)c2)n1,–,–,–,3,0.04
O=C1N[C@H](Cc2ccccc2)[C@H](O)[C@@H](O)[C@@H](Cc2ccccc2)N1Cc1ccc2[nH]ncc2c1,–,–,–,550,–
O=C1N(Cc2cccc(Cn3ccnn3)c2)[C@H](Cc2ccccc2)[C@H](O)[C@@H](O)[C@@H](Cc2ccccc2)N1Cc1ccc2[nH]ncc2c1,–,–,–,30,0.11
O=C(Cc1cccs1)c1cccc(CN2C(=O)N(Cc3ccc4[nH]ncc4c3)[C@H](Cc3ccccc3)[C@H](O)[C@@H](O)[C@H]2Cc2ccccc2)c1,–,–,–,18,0.23
CN(C)c1cccc(CN2C(=O)N(Cc3ccc4[nH]ncc4c3)[C@H](Cc3ccccc3)[C@H](O)[C@@H](O)[C@H]2Cc2ccccc2)c1,–,–,–,39,0.23
O=C1N(Cc2ccc(F)c(NCc3nc4ccccc4[nH]3)c2)[C@H](Cc2ccccc2)[C@H](O)[C@@H](O)[C@@H](Cc2ccccc2)N1Cc1ccc2[nH]ncc2c1,–,–,–,30,0.028
O=C1N(Cc2cccc(Cn3cncn3)c2)[C@H](Cc2ccccc2)[C@H](O)[C@@H](O)[C@@H](Cc2ccccc2)N1Cc1ccc2[nH]ncc2c1,–,–,–,35,0.054
O=C1N(Cc2cccc(NCc3nc4ccccc4[nH]3)c2)[C@H](Cc2ccccc2)[C@H](O)[C@@H](O)[C@@H](Cc2ccccc2)N1Cc1ccc2[nH]ncc2c1,1,3,–,63,0.016
O=C(Nc1nc2ccccc2[nH]1)c1cccc(CN2C(=O)N(Cc3cccc(C(=O)Nc4nc5ccccc5[nH]4)c3)[C@H](Cc3ccccc3)[C@H](O)[C@@H](O)[C@H]2Cc2ccccc2)c1,–,–,–,5.1,–
O=C1N(Cc2ccc3[nH]ncc3c2)[C@H](CCc2ccccc2)[C@@H](O)[C@@H](Cc2ccccc2)N1Cc1ccc2[nH]ncc2c1,–,–,–,6,0.023
Nc1ccc(CN2C(=O)N(Cc3ccc4[nH]ncc4c3)[C@H](Cc3ccccc3)[C@H](O)[C@@H](O)[C@H]2Cc2ccccc2)cc1F,–,–,–,7,0.036
CCNC(=O)c1cccc(CN2C(=O)N(Cc3cccc(C(=O)NCC)c3)[C@H](Cc3ccccc3)[C@H](O)[C@@H](O)[C@H]2Cc2ccccc2)c1,–,–,–,138,–
O=C(Cn1nccn1)c1cccc(CN2C(=O)N(Cc3ccc4[nH]ncc4c3)[C@H](Cc3ccccc3)[C@H](O)[C@@H](O)[C@H]2Cc2ccccc2)c1,–,–,–,15,0.046

Structure (SMILES),IC90 mutant/IC90 WT [1],IC90 mutant/IC90 WT [2],IC90 mutant/IC90 WT [3],IC90 (MT2) [nM],Ki [4] [nM]
CNC(=O)c1cccc(CN2C(=O)N(Cc3cccc(C(=O)NC)c3)[C@H](Cc3ccccc3)[C@H](O)[C@@H](O)[C@H]2Cc2ccccc2)c1,–,–,–,81,–
COC(=O)Cc1cccc(CN2C(=O)N(Cc3ccc4[nH]ncc4c3)[C@H](Cc3ccccc3)[C@H](O)[C@@H](O)[C@H]2Cc2ccccc2)c1,–,–,–,32,0.11
O=C(Nc1ccccn1)c1cccc(CN2C(=O)N(Cc3cccc(C(=O)Nc4ccccn4)c3)[C@H](Cc3ccccc3)[C@H](O)[C@@H](O)[C@H]2Cc2ccccc2)c1,–,–,–,2.8,–
O=C(Nc1nccs1)c1cccc(CN2C(=O)N(Cc3cccc(C(=O)Nc4nccs4)c3)[C@H](Cc3ccccc3)[C@H](O)[C@@H](O)[C@H]2Cc2ccccc2)c1,–,–,–,4.2,–
Cc1ccc(CN2C(=O)N(Cc3ccc4[nH]ncc4c3)[C@H](Cc3ccccc3)[C@H](O)[C@@H](O)[C@H]2Cc2ccccc2)cc1N,–,–,–,15,0.05
O=C1N(Cc2ccc3ccccc3c2)[C@H](Cc2ccccc2)[C@H](O)[C@@H](O)[C@@H](Cc2ccccc2)N1Cc1ccc2ccccc2c1,–,–,–,3900,–
O=C(O)c1cccc(CN2C(=O)N(Cc3ccc4[nH]ncc4c3)[C@H](Cc3ccccc3)[C@H](O)[C@@H](O)[C@H]2Cc2ccccc2)c1,–,–,–,750,0.049
O=C1N(Cc2cccc(O)c2)[C@H](Cc2ccccc2)[C@H](O)[C@@H](O)[C@@H](Cc2ccccc2)N1Cc1ccc2[nH]ncc2c1,–,–,–,36,0.045
N=C(NO)c1cccc(CN2C(=O)N(Cc3cccc(/C(N)=N/O)c3)[C@H](Cc3ccccc3)[C@H](O)[C@@H](O)[C@H]2Cc2ccccc2)c1,1,0.7,–,300,< 0.01
O=C(Nc1ccccn1)c1cccc(CN2C(=O)N(Cc3ccc4[nH]ncc4c3)[C@H](Cc3ccccc3)[C@H](O)[C@@H](O)[C@H]2Cc2ccccc2)c1,–,–,–,5,0.051
NC(=O)c1cccc(CN2C(=O)N(Cc3cccc(C(N)=O)c3)[C@H](Cc3ccccc3)[C@H](O)[C@H]2CCc2ccccc2)c1,–,–,–,35,–
NC(=O)c1cccc(CN2C(=O)N(Cc3cccc(C(N)=O)c3)[C@H](Cc3ccccc3)[C@H](O)[C@@H](O)[C@H]2Cc2ccccc2)c1,–,–,–,709,–
Nc1cc(CN2C(=O)N(Cc3ccc4[nH]ncc4c3)[C@H](Cc3ccccc3)[C@H](O)[C@@H](O)[C@H]2Cc2ccccc2)ccc1F,–,–,–,14,0.018
N=C(NO)c1cccc(CN2C(=O)N(Cc3cccc(/C(N)=N/O)c3)[C@H](CCc3ccccc3)[C@@H](O)[C@H]2Cc2ccccc2)c1,–,–,–,49,–
Nc1ccc(CN2C(=O)N(Cc3ccc4[nH]ncc4c3)[C@H](Cc3ccccc3)[C@H](O)[C@@H](O)[C@H]2Cc2ccccc2)cc1-n1nccn1,–,–,–,12,0.059
O=C1N(Cc2cccc(Cn3cccn3)c2)[C@H](Cc2ccccc2)[C@H](O)[C@@H](O)[C@@H](Cc2ccccc2)N1Cc1ccc2[nH]ncc2c1,–,–,–,46,0.17
O=C(Cn1cccn1)c1cccc(CN2C(=O)N(Cc3ccc4[nH]ncc4c3)[C@H](Cc3ccccc3)[C@H](O)[C@@H](O)[C@H]2Cc2ccccc2)c1,–,–,–,15,0.063
Nc1ccc(CN2C(=O)N(Cc3ccc4[nH]ncc4c3)[C@H](Cc3ccccc3)[C@H](O)[C@@H](O)[C@H]2Cc2ccccc2)cc1-n1ccnn1,–,–,–,38,0.034
O=C1N(Cc2ccc3[nH]ncc3c2)[C@H](Cc2ccccc2)[C@H](O)[C@@H](O)[C@@H](Cc2ccccc2)N1Cc1ccc2[nH]ncc2c1,–,–,–,7,–
